Laboratory results taken from ChEMBL document CHEMBL1125336, “New bronchodilators. 1. 1,5-Substituted 1H-imidazo[4,5-c]quinolin-4(5H)-ones” (J Med Chem, 1992).

What was measured:
Cavia porcellus [1] = species on record: Cavia porcellus; assay: Inhibition of the Schulz-Dale (SD) reaction-induced contraction in trachea of guinea pig; format: functional
In short: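 Tracheal zig-zag strips from passively sensitized guinea pigs, equilibrated 1 h in Krebs-Henseleit under 95% O2-5% CO2 at 37 °C. Contraction induced by OA at 10 µg/mL final bath concentration. Drug added cumulatively at 7-min intervals once contraction reached plateau; isotonic recording, relaxation scaled to papaverine maximum. Triplicate curves with 4–5 concentrations; IC50 by logit-log fit.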

Cavia porcellus [2] = assay: Effect on collapse time of antigen-induced bronchospasm in passively sensitized guinea pigs (at 50 mg/kg, po).MCT for untreated animals is 254+/-18.; format: functional
Mus musculus = assay: Acute lethal toxicity (minimum lethal dose; MLD, po) in mice.; format: organism-based; conditions: in vivo
In short: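 Male dd mice (20–25 g), n = 3 per dose, given compound orally. Deaths observed for 7 days; MLD taken as the dose killing at least one mouse.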

Cavia porcellus [3] = assay: Effect on collapse time of antigen-induced bronchospasm in passively sensitized guinea pigs (at 25 mg/kg, po).MCT for untreated animals is 254+/-18.; format: functional
Cavia porcellus [4] = species on record: Cavia porcellus; assay: Inhibitory effect on spasmogen (histamine) induced contraction of guinea pig tracheal strips.; format: functional; conditions: Trachea
In short: (§1)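 Zig-zag tracheal strips from normal guinea pigs, equilibrated 1 h in Krebs–Henseleit (95% O2/5% CO2, 37 °C). Contracted with carbachol 3 × 10⁻⁶ mol final, histamine 3 × 10⁻⁵ mol, or LTD4 50 µg/mL. Drug added cumulatively every 7 min after the plateau; isotonic recording. IC50 for 50% relaxation by least-squares regression.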

Cavia porcellus [5] = assay: Effect on heart rate 5(mins) after intravenous administration in anesthetized guinea pigs after intravenous administration of 3 mg/kg; format: functional
In short: (§2)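 Male guinea pigs anesthetized with pentobarbital sodium (50 mg/kg ip), ventilated via tracheotomy with room air (60/min, 10 mL/kg). Left-ventricular cannula via left common carotid to a pressure transducer for LVP and LV dP/dtmax; heart rate triggered by LVP. Drug given iv through the left jugular vein, vehicle PEG 400 diluted with saline. Change expressed as % of pretreatment value; mean ± SEM, n = 5.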

Cavia porcellus [6] = assay: Effect on left ventricular dP/dtmax 3(mins) after intravenous administration in anesthetized guinea pigs after a intravenous administration of 3 mg/kg; format: functional, Heart left ventricle; in short: as §2
Cavia porcellus [7] = assay: Effect on heart rate 0(mins) after intravenous administration in anesthetized guinea pigs after intravenous administration of 3 mg/kg; format: functional; in short: as §2
Cavia porcellus [8] = assay: Effect of the compound (peroral administration) on anaphylactic bronchoconstriction in passively sensitized guinea pigs.; format: functional; conditions: Lung, po
In short: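 Male Hartley guinea pigs (350–450 g) passively sensitized ip with rabbit anti-OA serum 16–24 h before. Urethane-anesthetized, gallamine-paralysed, ventilated. Air overflow (Konzett–Rössler) after OA 5 mg/kg iv. Compound suspended in 0.3% Tween 80, given orally 1 h before challenge. ED50 by linear regression of AUC versus log dose.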

Cavia porcellus [9] = assay: Effect on left ventricular dP/dtmax 5(mins) after intravenous administration in anesthetized guinea pigs after a intravenous administration of 3 mg/kg; format: functional, Heart left ventricle; in short: as §2
Cavia porcellus [10] = assay: Effect on left ventricular dP/dtmax 1(mins) after intravenous administration in anesthetized guinea pigs after a intravenous administration of 3 mg/kg; format: functional, Heart left ventricle; in short: as §2
Cavia porcellus [11] = species on record: Cavia porcellus; assay: Inhibitory effect on spasmogen (leukotriene, LTD4) induced contraction of guinea pig tracheal strips.; format: functional; conditions: Trachea; in short: as §1
Cavia porcellus [12] = assay: Effect on collapse time of antigen-induced bronchospasm in passively sensitized guinea pigs (at 25 mg/kg, po). MCT for untreated animals is 254+/-18; format: functional
Cavia porcellus [13] = assay: Effect on left ventricular dP/dtmax 0(mins) after intravenous administration in anesthetized guinea pigs after a intravenous administration of 3 mg/kg; format: functional, Heart left ventricle; in short: as §2
Cavia porcellus [14] = assay: Effect on heart rate 1(mins) after intravenous administration in anesthetized guinea pigs after intravenous administration of 3 mg/kg; format: functional; in short: as §2
Cavia porcellus [15] = assay: Effect of the compound (intravenous administration) on anaphylactic bronchoconstriction in passively sensitized guinea pigs.; format: functional; conditions: Lung
In short: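 Male Hartley guinea pigs (350–450 g) passively sensitized ip with rabbit anti-OA serum 16–24 h before. Urethane anesthesia (1.5 g/kg ip), gallamine 10 mg/kg iv, ventilated 60–70 strokes/min. Konzett–Rössler air overflow after OA challenge 5 mg/kg iv. Compound in PEG 400 diluted with saline, given iv 90 s after challenge. ED50 by linear regression of AUC versus log dose.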

Cavia porcellus [16] = species on record: Cavia porcellus; assay: Inhibitory effect on spasmogen (carbachol) induced contraction of guinea pig tracheal strips.; format: functional; conditions: Trachea; in short: as §1
Cavia porcellus [17] = assay: Effect on heart rate 3(mins) after intravenous administration in anesthetized guinea pigs after intravenous administration of 3 mg/kg; format: functional; in short: as §2
Cavia porcellus [18] = assay: Effect on left ventricular dP/dtmax 5(mins) after intravenous administration in anesthetized guinea pigs; format: functional, Heart left ventricle
In short: (§3)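 Male guinea pigs under pentobarbital (50 mg/kg ip), tracheotomy, room-air ventilation at 60/min, 10 mL/kg. Carotid cannula advanced into the left ventricle to read LVP and LV dP/dtmax; heart rate triggered from LVP. Single 3 mg/kg iv dose via jugular vein. Values are percent of pretreatment, n = 5.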

Cavia porcellus [19] = assay: Effect on left ventricular dP/dtmax 3(mins) after intravenous administration in anesthetized guinea pigs; format: functional, Heart left ventricle; in short: as §3
Cavia porcellus [20] = assay: Effect on left ventricular dP/dtmax 1(mins) after intravenous administration in anesthetized guinea pigs.; format: functional, Heart left ventricle; in short: as §3
Cavia porcellus [21] = assay: Effect on heart rate 1(mins) after intravenous administration in anesthetized guinea pigs.; format: functional; in short: as §3
Cavia porcellus [22] = assay: Effect on heart rate 3(mins) after intravenous administration in anesthetized guinea pigs; format: functional; in short: as §3
Cavia porcellus [23] = assay: Effect on left ventricular dP/dtmax 0(mins) after intravenous administration in anesthetized guinea pigs.; format: functional, Heart left ventricle; in short: as §3
Cavia porcellus [24] = assay: Effect on heart rate 0(mins) after intravenous administration in anesthetized guinea pigs.; format: functional; in short: as §3
Cavia porcellus [25] = assay: Effect on heart rate 5(mins) after intravenous administration in anesthetized guinea pigs; format: functional; in short: as §3

Structure (SMILES)	IC50 (Cavia porcellus [1])	MLD (Mus musculus)	other results
CCCCn1c(=O)c2ncn(Cc3ccccc3)c2c2ccccc21	> 30 µM	–	–
COCCn1c(=O)c2ncn(C)c2c2ccccc21	> 30 µM	–	–
CCn1c(=O)c2ncn(C)c2c2ccccc21	> 30 µM	–	–
CCCCn1cnc2c(=O)n(CCCC)c3ccccc3c21	5.47 µM	> 300 mg/kg	MCT (Cavia porcellus [2]): 504 s
Cn1cnc2c(=O)n(Cc3ccco3)c3ccccc3c21	> 30 µM	–	–
CCCCn1c(=O)c2nc(S)n(C)c2c2ccccc21	8.2 µM	> 300 mg/kg	–
CCCCn1c(=O)c2nc(-c3ccco3)n(C)c2c2ccccc21	> 30 µM	–	–
CCCCn1c(=O)c2ncn(C(C)C)c2c2ccccc21	2.6 µM	> 300 mg/kg	MCT (Cavia porcellus [3]): 425 s
Cn1cnc2c(=O)n(C)c3ccccc3c21	> 30 µM	–	–
CCCCn1c(=O)c2nc(-c3ccccc3)n(C)c2c2ccccc21	> 30 µM	–	–
CCCCCn1c(=O)c2ncn(C)c2c2ccccc21	> 30 µM	–	–
CCCCn1c(=O)c2ncn(CC)c2c2ccccc21	4.9 µM	> 300 mg/kg	–
Cn1cnc2c(=O)n(Cc3ccccc3)c3ccccc3c21	> 30 µM	–	–
CCCCn1c(=O)c2ncn(CCC)c2c2ccccc21	3.99 µM	> 300 mg/kg	–
CCCCn1c(=O)c2nc(-c3ccc(OC)cc3)n(C)c2c2ccccc21	> 30 µM	–	–
CCCn1c(=O)c2ncn(C)c2c2ccccc21	10.7 µM	300 mg/kg	–
CCCCn1c(=O)c2nnn(C)c2c2ccccc21	1.58 µM	> 300 mg/kg	MCT (Cavia porcellus [2]): 296 s

Structure (SMILES)	IC50 (Cavia porcellus [1])	MLD (Mus musculus)	other results
CCCCn1c(=O)c2ncn(C)c2c2ccccc21	0.25 µM	> 300 mg/kg	IC50 (Cavia porcellus [4]): 2.12 µM; Heart rate (Cavia porcellus [5]): 101%; LV dP/dtmax (Cavia porcellus [6]): 98.9%; Heart rate (Cavia porcellus [7]): 100%; ED50 (Cavia porcellus [8]): 44.9 mg/kg; LV dP/dtmax (Cavia porcellus [9]): 99.4%; LV dP/dtmax (Cavia porcellus [10]): 91.6%; IC50 (Cavia porcellus [11]): 9.19 µM; MCT (Cavia porcellus [12]): 342 s; LV dP/dtmax (Cavia porcellus [13]): 100%; Heart rate (Cavia porcellus [14]): 98.5%; ED50 (Cavia porcellus [15]): 0.42 mg/kg; IC50 (Cavia porcellus [16]): 27.2 µM; Heart rate (Cavia porcellus [17]): 101%
CCCCn1c(=O)c2ncn(C)c2c2cc(Cl)ccc21	> 30 µM	–	–
Cn1c(=O)c2nc[nH]c2n(C)c1=O.O [THEOPHYLLINE]	6.52 µM	–	MCT (Cavia porcellus [3]): 389 s
CCCCn1c(=O)c2nc(O)n(C)c2c2ccccc21	> 30 µM	–	–
CCCCn1c(=O)c2nc(C)n(C)c2c2ccccc21	> 30 µM	–	–
Cn1cnc2c(=O)n(C3CCCC3)c3ccccc3c21	6.58 µM	300 mg/kg	–
CCCCn1c(=O)c2nc(-c3ccc(Cl)c(Cl)c3)n(C)c2c2ccccc21	> 30 µM	–	–
CCCCn1c2c(c3c(ncn3C)c1=O)CCCC2	> 30 µM	–	–
C=CCCn1c(=O)c2ncn(C)c2c2ccccc21	5.62 µM	200 mg/kg	MCT (Cavia porcellus [2]): 342 s
CCCCn1c(=O)c2ncn(-c3ccccc3)c2c2ccccc21	> 30 µM	–	–
CC(C)Cn1c(=O)c2ncn(C)c2c2ccccc21	> 30 µM	–	–
CCCCn1c(=O)c2ncn(C)c2c2cc(OC)c(OC)cc21	> 30 µM	–	–
CCCCn1c(=O)c2ncn(C)c2c2ccc(Cl)cc21.Cl	1.52 µM	> 300 mg/kg	MCT (Cavia porcellus [2]): 289 s
CCCCn1c(=O)c2ncn(C)c2c2c(C)cccc21	> 30 µM	–	–
Cn1c(=O)c2[nH]cnc2n(C)c1=O.Cn1c(=O)c2[nH]cnc2n(C)c1=O.NCCN [AMINOPHYLLINE]	16.7 µM	–	LV (Cavia porcellus [18]): 116%; IC50 (Cavia porcellus [4]): 33.2 µM; LV (Cavia porcellus [19]): 117%; ED50 (Cavia porcellus [8]): 51.7 mg/kg; LV (Cavia porcellus [20]): 125%; Heart rate (Cavia porcellus [21]): 108%; IC50 (Cavia porcellus [11]): 23.6 µM; Heart rate (Cavia porcellus [22]): 105%; ED50 (Cavia porcellus [15]): 7.8 mg/kg; LV (Cavia porcellus [23]): 100%; IC50 (Cavia porcellus [16]): 37.7 µM; Heart rate (Cavia porcellus [24]): 100%; Heart rate (Cavia porcellus [25]): 105%
CCCCn1c(=O)c2ncn(C)c2c2cc(C)ccc21	7.97 µM	> 300 mg/kg	MCT (Cavia porcellus [2]): 356 s
Cn1cnc2c(=O)n(CC(=O)O)c3ccccc3c21	> 30 µM	–	–
